This passage reports Activity, Ki and IC50 results from ChEMBL document CHEMBL4715891, “Development of sulfahydantoin derivatives as β-lactamase inhibitors” (Bioorg Med Chem Lett, 2021).

One may read the Ki as a measure of affinity in units of concentration, obtained from inhibition or displacement. A high value points to a looser hold on the target. In general, IC50 refers to the concentration at which inhibition is half-maximal.

Test [1] concerns Bacteria. Put plainly: Inhibition of 15N-Labeled beta lactamase TEM-1 (unknown origin) over expressed in Escherichia coli BL21(DE3) cells assessed as residual activity at 1 mM by CENTA relative to control. The method, boiled down: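 TEM-1 (116 nM) screened with inhibitor at 1 mM, hydrolysis of chromogenic CENTA at 300 μM (~8× Km of 36 μM) followed. Activity expressed relative to positive control lacking inhibitor, mean ± standard deviation of at least three replicates. Enzyme purity >83% by SDS-PAGE.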

Test [2] can be described thus: Uncompetitive inhibition of 15N-Labeled beta lactamase TEM-1 (unknown origin) over expressed in Escherichia coli BL21(DE3) cells by CENTA. The arrangement: species or system Bacteria.
The nature of test [3]: Competitive inhibition of 15N-Labeled beta lactamase TEM-1 (unknown origin) over expressed in Escherichia coli BL21(DE3) cells by CENTA. The arrangement: species or system Bacteria.
Test [4] is described as follows: Inhibition of 15N-Labeled beta lactamase TEM-1 G1u104Lys/Gly238Ser double mutant (unknown origin) over expressed in Escherichia coli BL21(DE3) cells by CENTA. On the set-up: species or system Bacteria. A digest of the protocol:
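TEM-15 from E. coli expression, purified to >83% by SDS-PAGE. Hydrolysis of the chromogenic substrate CENTA (300 μM) monitored across two-fold inhibitor dilutions. IC50 obtained by fitting a dose-response curve.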

Test [5] in a line: Inhibition of 15N-Labeled beta lactamase TEM-1 (unknown origin) over expressed in Escherichia coli BL21(DE3) cells by CENTA. On the set-up: species or system Bacteria. A digest of the protocol: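 IC50 against TEM-1 from CENTA (300 μM) hydrolysis using two-fold inhibitor dilutions; value derived by fitting a dose-response curve. Enzyme purity >83% by SDS-PAGE.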
The nature of test [6]: Noncompetitive inhibition of 15N-Labeled beta lactamase TEM-1 (unknown origin) over expressed in Escherichia coli BL21(DE3) cells by CENTA. On the set-up: species or system Bacteria.
Test [7] has as its system Bacteria. Put plainly: Inhibition of 15N-Labeled beta lactamase TEM-1 G1u104Lys/Gly238Ser double mutant (unknown origin) over expressed in Escherichia coli BL21(DE3) cells assessed as residual activity at 1 mM by CENTA relative to control. The method, boiled down:
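TEM-15 produced in E. coli, purified to >83% by SDS-PAGE, used at 56 nM. Inhibitor screened at 1 mM against hydrolysis of the chromogenic substrate CENTA (300 μM). Activity expressed relative to the positive control without inhibitor, as mean ± standard deviation of at least three replicates.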

With `O=C(O)CN1C(=O)[C@H](Cc2ccc(F)cc2)N(Cc2ccc([N+](=O)[O-])cc2)S1(=O)=O`, the Activity with Bacteria [1] is 101%.
In the case of `O=C(O)CN1C(=O)[C@H](Cc2ccc(Br)cc2)N(Cc2ccc(Br)cc2)S1(=O)=O`, the Ki stood at 268 µM in test [2], 32 µM in test [3] and 300 µM in test [6]. In addition, the Activity in the test with Bacteria [1] was 10%; with Bacteria [7] it was 0%. Also, the IC50 in test [4] was 130 µM; in test [5] it was 300 µM.
Consider `O=C(O)CN1C(=O)[C@H](Cc2ccc(Br)cc2)N(Cc2ccc([N+](=O)[O-])cc2)S1(=O)=O`, for which, in the test with Bacteria [1], the Activity turned out to be 100%.
As for `COc1ccc(CN2[C@@H](Cc3ccc(F)cc3)C(=O)N(CC(=O)O)S2(=O)=O)cc1`, the Activity in the test on Bacteria [1] is 124%.
For the molecule `O=C(O)CN1C(=O)[C@H](Cc2ccc(F)cc2)N(Cc2ccc(Br)cc2)S1(=O)=O`, the Ki in test [2] worked out at 455 µM; in test [3], 55 µM; in test [6], 510 µM. For the same molecule, the Activity in the test with Bacteria [1] was determined as 34%; in the test on Bacteria [7], 53%. Further, in test [5], the midpoint of inhibition, the IC50, lay at 510 µM.
As to `COc1ccc(CN2[C@@H](Cc3ccc(Br)cc3)C(=O)N(CC(=O)O)S2(=O)=O)cc1`, the Activity with Bacteria [1] was 92%.
